ChEMBL document CHEMBL3822375, “Preclinical Characterization of 3β-(N-Acetyl l-cysteine methyl ester)-2aβ,3-dihydrogaliellalactone (GPA512), a Prodrug of a Direct STAT3 Inhibitor for the Treatment of Prostate Cancer” (J Med Chem, 2016)

How the values were obtained:
[1] = Chemical stability of the compound in phosphate buffer saline assessed as half life at 10 uM at pH 7.4 by LC-MS/MS analysis; assay type: physicochemical; conditions: phosphate buffered saline
In short: (§1)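 Compound diluted from DMSO (or methanol) stock to 10 µM, 2% solvent final, n=2. Matrix was 0.1 M PBS pH 7.4, or […] HCl with 2 mg/mL NaCl adjusted to pH 1.2. Mixed on a shaker; sampled at nominal 5, 15, 30 and 60 min plus T=0. LC-MS/MS with internal standard; % remaining relative to T=0. Formation of parent also monitored.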

[2] = Antiproliferative activity against human DU145 cells after 72 hrs by WST-1 proliferation assay; assay type: functional, cell-based; conditions: DU-145, 72 h
In short: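 Cells in RPMI-1640 (DU145, LNCaP, LNCaP-IL6+) or HAM's F-12 (PC3) with 10% FBS. DU145 and LNCaP-IL6+ seeded at 2 000 cells/well, LNCaP and PC3 at 5 000 cells/well, adhered 24 h, then exposed to compound for 72 h. WST-1 absorbance read at 450 nm with 630 nm reference. Background subtracted; expressed as percent of untreated cells.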

Mus musculus [3] = experiment: Apparent half life in mouse plasma assessed as galiellalactone level at 10 mg/kg, po by LC-MS/MS analysis; assay type: ADME, organism-based; conditions: in vivo
In short: (§2)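 Single dose to mice; oral, iv or ip as listed, in 5% DMSO/50 mM citrate buffer pH 4.0 (dosing solutions 0.5, 2 or 5 mg/mL). Oral dosing at 20 mL/kg. Terminal blood under barbiturate anaesthesia at eight time-points to 8 h, n=3 mice per time-point, EDTA plasma. Acetonitrile precipitation with internal standard, LC-MS/MS against plasma calibration lines. Non-compartmental analysis on mean data, trapezoidal AUC.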

Mus musculus [4] = experiment: AUC (0 to t) in mouse plasma assessed as galiellalactone level at 10 mg/kg, po by LC-MS/MS analysis; assay type: ADME, organism-based; conditions: in vivo; in short: as §2
Mus musculus [5] = experiment: Tmax in mouse plasma assessed as galiellalactone level at 10 mg/kg, po by LC-MS/MS analysis; assay type: ADME, organism-based; conditions: in vivo
Mus musculus [6] = experiment: AUC (0 to infinity) in mouse plasma assessed as galiellalactone level at 10 mg/kg, po by LC-MS/MS analysis; assay type: ADME, organism-based; parameters: dose 10 mg/kg, route oral, time infinity; conditions: in vivo; in short: as §2
Mus musculus [7] = experiment: Cmax in mouse plasma assessed as galiellalactone level at 10 mg/kg, po by LC-MS/MS analysis; assay type: ADME, organism-based; parameters: dose 10 mg/kg, route oral; conditions: in vivo; in short: as §2
[8] = Half life of compound in acidic buffer at pH 1.2 at 10 uM by LC-MS analysis; assay type: physicochemical; in short: as §1

SMILES | half-life at 10 µM [1] | t1/2(app) (Mus musculus [3]) | AUCt (Mus musculus [4]) | Tmax (Mus musculus [5]) | AUC (Mus musculus [6]) | Cmax (Mus musculus [7]) | half-life at 10 µM [8] | IC50 [2]
C[C@H]1C[C@H]2CC[C@H]3OC(=O)C([C@@H]1SCCS(=O)(=O)O)[C@@]23O (stereo not given in full) | > 2.5 h |  |  |  |  |  |  | 11.4 µM
COC(=O)[C@H](CS[C@H]1C2C(=O)O[C@@H]3CC[C@H](C[C@@H]1C)[C@]23O)NC(=O)OC(C)(C)C (stereo not given in full) | > 2.5 h | 5.8 h | 11 µg/mL/min | 0.25 h | 17 µg/mL/min | 52 ng/mL |  | 
COC(=O)[C@H](CS[C@H]1C2C(=O)O[C@@H]3CC[C@H](C[C@@H]1C)[C@]23O)NC(=O)C(C)C (stereo not given in full) | > 2.5 h | 4.23 h | 15 µg/mL/min | 0.5 h | 21 µg/mL/min | 303 ng/mL |  | 

Second part, led by results:

half-life at 10 µM [1] | t1/2(app) (Mus musculus [3]) | AUCt (Mus musculus [4]) | Tmax (Mus musculus [5]) | AUC (Mus musculus [6]) | Cmax (Mus musculus [7]) | half-life at 10 µM [8] | SMILES | IC50 [2]
 | 3.17 h | 36 µg/mL/min | 0.25 h | 41 µg/mL/min | 478 ng/mL |  | C[C@H]1C[C@H]2CC[C@H]3OC(=O)C([C@@H]1Sc1ccccc1)[C@@]23O (stereo not given in full) | 
0.367 h | 4.63 h | 85 µg/mL/min | 0.5 h | 102 µg/mL/min | 788 ng/mL | > 2.5 h | COC(=O)[C@@H](N)CS[C@H]1C2C(=O)O[C@@H]3CC[C@H](C[C@@H]1C)[C@]23O (stereo not given in full) | 4.51 µM
1.1 h | 2.15 h | 97 µg/mL/min | 0.5 h | 101 µg/mL/min | 949 ng/mL |  | COC(=O)[C@H](CS[C@H]1C2C(=O)O[C@@H]3CC[C@H](C[C@@H]1C)[C@]23O)NC(=O)[C@@H](N)C(C)C (stereo not given in full) | 
> 2.5 h |  |  |  |  |  |  | C[C@H]1C[C@H]2CC[C@H]3OC(=O)C([C@@H]1SC[C@H](NC(=O)CC[C@H](N)C(=O)O)C(=O)NCC(=O)O)[C@@]23O (stereo not given in full) | 6.14 µM
